Source: ChEMBL document CHEMBL4000194, “Design and Synthesis of a Series of l-trans-4-Substituted Prolines as Selective Antagonists for the Ionotropic Glutamate Receptors Including Functional and X-ray Crystallographic Studies of New Subtype Selective Kainic Acid Receptor Subtype 1 (GluK1) Antagonist …” (J Med Chem, 2017)

What was measured:
[1] = molecular target: T1, Glutamate receptor ionotropic, kainate 1 (Rattus norvegicus, UniProt P22756); experiment: Displacement of [3H]NF608 from eGFP-fused recombinant rat full length GluK1 receptor expressed in HEK293T/17 cells by liquid scintillation counting method; assay type: cell-based
T1 sequence (P22756 whole entry, the tested form may be a part): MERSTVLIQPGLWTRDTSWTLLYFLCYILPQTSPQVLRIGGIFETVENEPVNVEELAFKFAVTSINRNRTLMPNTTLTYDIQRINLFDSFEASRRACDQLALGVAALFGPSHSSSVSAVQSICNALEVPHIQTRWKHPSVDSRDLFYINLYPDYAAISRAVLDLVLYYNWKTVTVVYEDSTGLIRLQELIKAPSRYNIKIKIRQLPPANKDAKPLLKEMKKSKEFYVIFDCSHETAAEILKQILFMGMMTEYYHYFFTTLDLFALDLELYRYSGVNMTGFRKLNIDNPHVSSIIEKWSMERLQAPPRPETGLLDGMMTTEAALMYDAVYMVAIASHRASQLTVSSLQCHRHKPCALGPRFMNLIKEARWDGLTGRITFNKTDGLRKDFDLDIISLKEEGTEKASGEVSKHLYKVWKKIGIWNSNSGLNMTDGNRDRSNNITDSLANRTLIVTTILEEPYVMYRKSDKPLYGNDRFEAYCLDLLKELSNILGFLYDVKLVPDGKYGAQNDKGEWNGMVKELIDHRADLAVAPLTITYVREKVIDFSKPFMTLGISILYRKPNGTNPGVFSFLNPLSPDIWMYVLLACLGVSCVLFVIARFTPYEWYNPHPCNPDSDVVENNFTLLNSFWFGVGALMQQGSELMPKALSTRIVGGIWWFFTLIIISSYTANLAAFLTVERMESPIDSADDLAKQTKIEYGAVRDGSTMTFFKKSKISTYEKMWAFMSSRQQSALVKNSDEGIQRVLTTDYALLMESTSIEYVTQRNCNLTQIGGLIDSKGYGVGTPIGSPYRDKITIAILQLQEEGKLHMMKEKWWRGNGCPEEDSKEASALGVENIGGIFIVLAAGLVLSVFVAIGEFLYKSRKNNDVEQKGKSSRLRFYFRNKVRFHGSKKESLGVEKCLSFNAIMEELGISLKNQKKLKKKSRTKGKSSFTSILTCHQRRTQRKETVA

[2] = Displacement of [3H]CGP39653 from NMDA receptor in rat brain synaptosomal membranes after 60 mins by TopCount microplate scintillation counting method; assay type: cell membranes
Glutamate receptor 2 = Glutamate receptor 2 (Rattus norvegicus, UniProt P19491); experiment: Displacement of (RS)-[3H]AMPA from eGFP-fused recombinant rat full length GluA2 receptor expressed in HEK293T/17 cells by liquid scintillation counting method; assay type: cell-based
Sequence of Glutamate receptor 2 (P19491 whole entry, the tested form may be a part): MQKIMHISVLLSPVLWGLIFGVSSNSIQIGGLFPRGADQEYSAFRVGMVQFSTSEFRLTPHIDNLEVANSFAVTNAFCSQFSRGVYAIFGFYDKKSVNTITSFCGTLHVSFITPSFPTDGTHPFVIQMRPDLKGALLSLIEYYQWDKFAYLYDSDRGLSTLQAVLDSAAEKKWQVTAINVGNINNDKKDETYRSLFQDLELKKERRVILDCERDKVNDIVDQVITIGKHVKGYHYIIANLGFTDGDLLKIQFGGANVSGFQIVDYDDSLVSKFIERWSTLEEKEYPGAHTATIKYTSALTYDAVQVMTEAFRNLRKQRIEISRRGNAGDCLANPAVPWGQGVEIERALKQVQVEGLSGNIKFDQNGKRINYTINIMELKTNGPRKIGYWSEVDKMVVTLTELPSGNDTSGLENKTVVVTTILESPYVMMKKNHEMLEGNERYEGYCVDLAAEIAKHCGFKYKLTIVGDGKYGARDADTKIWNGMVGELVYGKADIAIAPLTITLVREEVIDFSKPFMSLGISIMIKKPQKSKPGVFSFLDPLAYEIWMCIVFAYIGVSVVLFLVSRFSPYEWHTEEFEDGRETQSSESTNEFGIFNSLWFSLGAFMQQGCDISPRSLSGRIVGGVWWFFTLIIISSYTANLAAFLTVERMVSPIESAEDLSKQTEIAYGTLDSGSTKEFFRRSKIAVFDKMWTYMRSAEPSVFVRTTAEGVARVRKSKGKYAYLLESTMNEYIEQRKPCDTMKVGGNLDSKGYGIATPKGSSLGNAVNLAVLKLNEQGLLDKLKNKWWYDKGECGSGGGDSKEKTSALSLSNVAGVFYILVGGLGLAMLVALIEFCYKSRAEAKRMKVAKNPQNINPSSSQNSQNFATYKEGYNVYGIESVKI

[3] = molecular target: Glutamate receptor ionotropic, kainate 3 (Rattus norvegicus, UniProt P42264); experiment: Displacement of [3H]kainic acid from eGFP-fused recombinant rat full length GluK3 receptor expressed in HEK293T/17 cells by liquid scintillation counting method; assay type: cell-based
Sequence of Glutamate receptor ionotropic, kainate 3 (P42264 whole entry, the tested form may be a part): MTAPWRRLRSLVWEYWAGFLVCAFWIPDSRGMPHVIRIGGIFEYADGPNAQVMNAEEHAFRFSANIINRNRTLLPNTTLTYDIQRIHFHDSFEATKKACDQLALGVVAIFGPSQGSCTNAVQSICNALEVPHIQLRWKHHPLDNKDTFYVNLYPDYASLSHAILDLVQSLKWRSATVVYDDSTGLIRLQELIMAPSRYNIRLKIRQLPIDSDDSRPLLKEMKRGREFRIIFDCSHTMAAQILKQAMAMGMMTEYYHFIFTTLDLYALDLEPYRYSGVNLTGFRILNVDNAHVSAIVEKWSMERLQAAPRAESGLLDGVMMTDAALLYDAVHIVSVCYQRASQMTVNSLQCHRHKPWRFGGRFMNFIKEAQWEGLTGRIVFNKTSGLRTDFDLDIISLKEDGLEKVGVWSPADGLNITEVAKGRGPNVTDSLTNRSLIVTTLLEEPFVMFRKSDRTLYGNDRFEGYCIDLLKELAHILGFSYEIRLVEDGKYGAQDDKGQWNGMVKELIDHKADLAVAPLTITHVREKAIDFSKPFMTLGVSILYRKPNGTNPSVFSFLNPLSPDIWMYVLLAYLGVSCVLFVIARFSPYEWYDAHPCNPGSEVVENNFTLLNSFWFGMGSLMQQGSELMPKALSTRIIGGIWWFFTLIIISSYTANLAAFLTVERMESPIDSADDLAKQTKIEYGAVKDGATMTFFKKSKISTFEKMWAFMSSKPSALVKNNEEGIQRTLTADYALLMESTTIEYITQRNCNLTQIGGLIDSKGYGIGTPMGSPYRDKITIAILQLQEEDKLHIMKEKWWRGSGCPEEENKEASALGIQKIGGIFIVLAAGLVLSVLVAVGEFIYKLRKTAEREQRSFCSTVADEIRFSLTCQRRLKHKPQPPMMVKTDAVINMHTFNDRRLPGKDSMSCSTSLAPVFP

[4] = Displacement of [3H]AMPA from AMPA receptor in rat brain synaptosomal membranes after 30 mins by TopCount microplate scintillation counting method; assay type: cell membranes
[5] = molecular target: T2, Glutamate receptor ionotropic, kainate 2 (Rattus norvegicus, UniProt P42260); experiment: Displacement of [3H]kainic acid from eGFP-fused recombinant rat full length GluK2 receptor expressed in HEK293T/17 cells by liquid scintillation counting method; assay type: cell-based
T2 sequence (P42260 whole entry, the tested form may be a part): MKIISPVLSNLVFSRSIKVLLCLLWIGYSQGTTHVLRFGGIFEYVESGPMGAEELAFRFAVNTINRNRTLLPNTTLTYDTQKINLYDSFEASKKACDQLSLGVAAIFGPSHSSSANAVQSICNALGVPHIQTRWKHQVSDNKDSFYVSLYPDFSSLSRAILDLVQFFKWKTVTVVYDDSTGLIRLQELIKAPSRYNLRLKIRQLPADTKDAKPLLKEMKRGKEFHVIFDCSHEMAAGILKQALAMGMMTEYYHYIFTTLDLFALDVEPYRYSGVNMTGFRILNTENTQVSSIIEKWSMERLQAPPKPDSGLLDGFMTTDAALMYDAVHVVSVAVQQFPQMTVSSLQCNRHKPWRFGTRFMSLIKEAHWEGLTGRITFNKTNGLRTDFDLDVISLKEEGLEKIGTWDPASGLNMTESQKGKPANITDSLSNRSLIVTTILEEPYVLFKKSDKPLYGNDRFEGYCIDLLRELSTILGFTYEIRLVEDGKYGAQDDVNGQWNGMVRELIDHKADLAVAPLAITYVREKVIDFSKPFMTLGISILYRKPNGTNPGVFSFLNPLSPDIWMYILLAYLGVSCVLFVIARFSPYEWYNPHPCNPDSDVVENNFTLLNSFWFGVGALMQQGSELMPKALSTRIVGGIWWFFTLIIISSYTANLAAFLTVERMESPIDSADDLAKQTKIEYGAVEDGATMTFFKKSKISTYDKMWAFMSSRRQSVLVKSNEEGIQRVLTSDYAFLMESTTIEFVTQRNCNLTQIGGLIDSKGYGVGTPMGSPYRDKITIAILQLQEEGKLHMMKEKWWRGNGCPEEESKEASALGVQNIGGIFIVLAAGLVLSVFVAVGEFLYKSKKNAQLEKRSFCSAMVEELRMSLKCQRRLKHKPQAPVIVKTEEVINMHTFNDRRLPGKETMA

[6] = Displacement of [3H]kainic acid from kainate receptor in rat brain synaptosomal membranes after 60 mins by TopCount microplate scintillation counting method; assay type: cell membranes
[7] = molecular target: Excitatory amino acid transporter 1 (Homo sapiens, UniProt P43003); experiment: Inhibition of human EAAT1 expressed in HEK293 cells assessed as reduction in [3H]-D-Asp uptake after 15 mins by TopCount scintillation counting method; assay type: cell-based
Sequence of Excitatory amino acid transporter 1 (P43003 whole entry): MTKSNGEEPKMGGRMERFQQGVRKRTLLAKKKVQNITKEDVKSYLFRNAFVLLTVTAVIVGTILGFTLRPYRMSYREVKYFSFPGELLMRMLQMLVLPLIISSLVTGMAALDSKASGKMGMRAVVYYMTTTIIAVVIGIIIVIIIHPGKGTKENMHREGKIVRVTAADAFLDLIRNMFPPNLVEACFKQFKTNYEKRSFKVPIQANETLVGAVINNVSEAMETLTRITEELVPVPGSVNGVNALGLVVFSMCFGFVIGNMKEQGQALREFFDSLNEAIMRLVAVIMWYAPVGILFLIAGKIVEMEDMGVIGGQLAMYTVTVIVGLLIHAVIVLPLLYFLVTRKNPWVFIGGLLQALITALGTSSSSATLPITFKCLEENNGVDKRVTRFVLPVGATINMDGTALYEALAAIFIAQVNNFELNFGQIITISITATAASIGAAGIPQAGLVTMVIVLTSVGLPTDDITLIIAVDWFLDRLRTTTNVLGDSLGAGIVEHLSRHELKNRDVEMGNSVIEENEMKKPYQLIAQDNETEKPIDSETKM

[8] = molecular target: Excitatory amino acid transporter 2 (Homo sapiens, UniProt P43004); experiment: Inhibition of human EAAT2 expressed in HEK293 cells assessed as reduction in [3H]-D-Asp uptake after 15 mins by TopCount scintillation counting method; assay type: cell-based
Sequence of Excitatory amino acid transporter 2 (P43004 whole entry): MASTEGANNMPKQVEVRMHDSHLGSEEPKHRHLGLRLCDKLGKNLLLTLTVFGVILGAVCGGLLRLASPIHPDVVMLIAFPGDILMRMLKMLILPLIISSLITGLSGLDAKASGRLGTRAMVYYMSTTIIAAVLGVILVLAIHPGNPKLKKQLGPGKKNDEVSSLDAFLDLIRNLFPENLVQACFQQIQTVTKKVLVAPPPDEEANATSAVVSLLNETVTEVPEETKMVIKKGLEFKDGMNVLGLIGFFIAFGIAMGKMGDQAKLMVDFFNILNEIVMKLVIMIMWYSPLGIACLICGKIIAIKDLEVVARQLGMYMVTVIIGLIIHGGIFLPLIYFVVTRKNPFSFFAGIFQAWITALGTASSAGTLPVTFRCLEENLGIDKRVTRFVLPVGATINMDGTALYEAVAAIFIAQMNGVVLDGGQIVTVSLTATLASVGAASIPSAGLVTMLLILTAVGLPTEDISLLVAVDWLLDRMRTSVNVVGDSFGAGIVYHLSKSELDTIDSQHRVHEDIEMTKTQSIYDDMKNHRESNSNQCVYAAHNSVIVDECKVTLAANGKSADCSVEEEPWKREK

[9] = molecular target: T3, Excitatory amino acid transporter 3 (Homo sapiens, UniProt P43005); experiment: Inhibition of human EAAT3 expressed in HEK293 cells assessed as reduction in [3H]-D-Asp uptake after 15 mins by TopCount scintillation counting method; assay type: cell-based
T3 sequence (P43005 whole entry): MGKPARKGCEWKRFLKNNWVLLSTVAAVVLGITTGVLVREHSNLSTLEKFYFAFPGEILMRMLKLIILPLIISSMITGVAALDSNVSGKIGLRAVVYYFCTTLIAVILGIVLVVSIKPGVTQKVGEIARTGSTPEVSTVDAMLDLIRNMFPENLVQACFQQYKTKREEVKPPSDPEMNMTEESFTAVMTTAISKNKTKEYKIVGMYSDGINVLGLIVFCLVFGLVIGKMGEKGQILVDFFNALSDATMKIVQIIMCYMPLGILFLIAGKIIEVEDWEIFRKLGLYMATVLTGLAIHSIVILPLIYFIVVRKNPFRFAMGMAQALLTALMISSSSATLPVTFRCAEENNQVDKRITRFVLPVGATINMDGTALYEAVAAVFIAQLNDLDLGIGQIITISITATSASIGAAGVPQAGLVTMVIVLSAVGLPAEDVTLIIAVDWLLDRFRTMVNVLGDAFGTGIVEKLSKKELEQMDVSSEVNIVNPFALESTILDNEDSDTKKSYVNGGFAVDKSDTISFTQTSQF

[10] = molecular target: T1, Glutamate receptor ionotropic, kainate 1; experiment: Antagonist activity at recombinant rat full length GluK1 receptor expressed in HEK293T cells assessed as inhibition of glutamate induced increase in peak current at -100mV holding potential by patch-clamp method; assay type: cell-based
Procedure, shortened: (§1)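 Rat GluK1-2a or GluK2a cDNA was transiently co-transfected with eGFP into HEK293T/17 cells by calcium phosphate, 24 h after low-density plating on poly-D-lysine. Recordings were made 36–48 h after transfection. Outside-out patches at −100 mV received fast piezo applications of 1 mM Glu (250 ms). Antagonist was added to control and agonist solutions (final 0.001–300 μM). Peak current was taken as % of control (mean ± SEM, 3–5 responses per concentration), and IC50 was fitted with a Hill equation.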

[11] = molecular target: T1, Glutamate receptor ionotropic, kainate 1; experiment: Displacement of [3H]-(2S,4R)-4-Methylglutamic acid from rat eGFP-fused GluK1 receptor LBD expressed in HEK293T/17 cells by liquid scintillation counting method; assay type: cell-based
[12] = molecular target: T2, Glutamate receptor ionotropic, kainate 2; experiment: Antagonist activity at recombinant rat full length GluK2 receptor expressed in HEK293T cells assessed as inhibition of glutamate induced increase in peak current at -100mV holding potential by patch-clamp method; assay type: cell-based; procedure, shortened: as §1

Structure (SMILES)	Ki ([1]; read-out: Ki) [µM]	Ki [2] [µM]	Ki (Glutamate receptor 2) [µM]	Ki ([3]; read-out: Ki) [µM]	Ki [4] [µM]	Ki [5] [µM]	Ki [6] [µM]	IC50 [7] [µM]	pKi [2]	IC50 [8] [µM]	IC50 [9] [µM]	Ki ([1]; read-out: pKi (converted)) [µM]	Ki ([3]; read-out: pKi (converted)) [µM]	IC50 [10] [µM]	Ki [11] [µM]	IC50 [12] [µM]
O=C(O)Cc1cccc(O[C@H]2CN[C@H](C(=O)O)C2)c1	> 100	> 100	> 100	> 100	> 100	> 100	> 100									
Cc1cccc(C(=O)O)c1O[C@H]1CN[C@H](C(=O)O)C1	5.4	> 100	> 100	> 100	> 100	> 1000	> 100									
O=C(O)c1cccc(S[C@@H]2CN[C@H](C(=O)O)C2)c1	> 100	> 100		> 100	> 100	> 100	> 100									
Cl.O=C(O)c1ccc(O[C@H]2CN[C@H](C(=O)O)C2)cc1	> 100	81		> 100	> 100	> 100	> 100	> 1000	4.11	> 1000	> 1000					
O=C(O)c1ccccc1S[C@H]1CN[C@H](C(=O)O)C1	8.4	19		22	> 100	> 100	> 100		4.73							
O=C(O)c1ccccc1O[C@@H]1CN[C@H](C(=O)O)C1	> 100	> 100		> 100	> 100	> 100	> 100	> 1000		> 1000	> 1000					
O=C(O)c1ccccc1S[C@@H]1CN[C@H](C(=O)O)C1	> 100	> 100		> 100	> 100	> 100	> 100									
O=C(O)c1cccc(O[C@@H]2CN[C@H](C(=O)O)C2)c1	> 100	> 100		> 100	> 100	> 100	> 100									
Cc1ccc(O[C@H]2CN[C@H](C(=O)O)C2)c(C(=O)O)c1	24	> 100	> 100	> 100	> 100	> 100	> 100									
O=C(O)c1ccc2ccccc2c1O[C@H]1CN[C@H](C(=O)O)C1	> 100	> 100	> 100	> 100	> 100	> 100	> 100									
O=C(O)c1cc2ccccc2cc1O[C@H]1CN[C@H](C(=O)O)C1	3.5	> 100	> 100	> 100	> 100	> 1000	> 100									
CC(=O)c1ccc(O[C@H]2CN[C@H](C(=O)O)C2)c(C(=O)O)c1	4.7	> 100	> 100	30	> 100	> 100	> 100									
O=C(O)c1cccc(O[C@H]2CN[C@H](C(=O)O)C2)c1	36	> 100		> 1000	> 100	> 100	> 100	> 1000		> 1000	> 1000	33.1				
O=C(O)c1ccc(O[C@@H]2CN[C@H](C(=O)O)C2)cc1	> 100	> 100		> 100	> 100	> 100	> 100									
O=C(O)c1c(O[C@H]2CN[C@H](C(=O)O)C2)ccc2ccccc12	4.5	> 100	> 100	137	> 100	> 100	> 100						132			
O=C(O)c1ccc(O[C@H]2CN[C@H](C(=O)O)C2)c(C(=O)O)c1	100	> 100	> 100	> 100	> 100	> 1000	> 100									
O=C(O)Cc1ccccc1O[C@H]1CN[C@H](C(=O)O)C1	24	> 100	> 100	> 100	> 100	> 1000	> 100									
O=C(O)c1ccccc1O[C@H]1CN[C@H](C(=O)O)C1	4	> 100		> 100	> 100	> 100	> 100	> 1000		> 1000	> 1000			5.7	2.27	> 100
Cl.O=C(O)c1cccc(C[C@H]2CN[C@H](C(=O)O)C2)c1	> 100	69		> 100	> 100	> 100	> 100		4.18							
O=C(O)c1cccc(S[C@H]2CN[C@H](C(=O)O)C2)c1	> 100	78		> 100	> 100	> 100	> 100		4.11							
